Measurements: paper PMC4570851 (Bioorganic & medicinal chemistry letters, 2012)
Where no end group is shown, it is not given here. [ ]: non-standard residue; d: D form.

Target: T1, sPLA2-IIA-integrin αvβ3 interaction (Homo sapiens, UniProt P14555)
T1 sequence (P14555 21-144): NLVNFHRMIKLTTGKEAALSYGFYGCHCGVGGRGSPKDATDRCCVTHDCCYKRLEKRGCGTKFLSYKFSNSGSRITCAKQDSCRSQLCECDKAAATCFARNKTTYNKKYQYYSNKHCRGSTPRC
Experiment: cell adhesion inhibition assay: αvβ3-K562 cells on immobilized sPLA2-IIA
Type: cell-based
Conditions: for inhibition of the sPLA2-IIA-integrin interaction (in words): αvβ3-K562 cell adhesion to immobilized sPLA2-IIA; for Max. Inhibition / IC50: αvβ3-K562 cells, immobilized sPLA2-IIA, means ± S.E. (n=3); for Max. Inhibition: adhesion without inhibitors as 100%, adhesion to BSA only as 0%; for IC50: compounds 10 to 500 μM, 30 min, cells 1 h at 37 °C
Method in brief: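 Wells coated with sPLA2-IIA and blocked with BSA, then preincubated 30 min with test compound (10 to 500 μM). K562 erythroleukemia cells transfected to overexpress integrin αvβ3 were added for 1 h at 37 °C. Bound cells were quantified by phosphatase assay. IC50 and maximum inhibition came from dose-response data, with no-inhibitor adhesion as 100% and BSA-only as 0%. n=3.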

For Cc1nc(NC(=O)c2ccccc2)sc1-c1cc(C(=O)O)[nH]n1 [Cmpd8-1, R-OH], which “inhibition of the sPLA2-IIA-integrin interaction (in words)” value (“inhibition … (in words)” below) is on record?
The value was “not inhibitory”.

And the “Max. Inhibition” value?
The value was “N/A (N/A, “not active’ (<30% inhibition))”.

Which “Max. Inhibition” value does the source give for Cc1nc(NC(=O)c2ccccc2)sc1-c1cc(C(=O)N[C@@H](C)C(=O)O)[nH]n1 [Cmpd8-2, R-Ala] here?
The value was “N/A (N/A, “not active’ (<30% inhibition))”.

For Cc1nc(NC(=O)c2ccccc2)sc1-c1cc(C(=O)NCC(=O)O)[nH]n1 [Cmpd21-1, R-Gly], which “inhibition … (in words)” value is on record?
The value was “active”.

Which results are given for Ala-Trp-Asp*-Ile [Cmpd8-5]?
inhibition of the sPLA2-IIA-integrin interaction (in words): not inhibitory; Max. Inhibition: N/A (N/A, “not active’ (<30% inhibition))

Gly-Arg*-Gly-Asp*-Asp*-Asp* [Cmpd21-6] was tested. Which “inhibition … (in words)” value did it give?
Its value is “not inhibitory”.

What about the “Max. Inhibition” value of the same molecule?
Its value is “N/A (N/A, “not active’ (<30% inhibition))”.

How did the IC50 turn out when “R-Ala-Trp-Asp*-Ile (AW[dD]I-NH2; not fully specified (N-terminus)) [Cmpd8]” was run?
The IC50 was 20 ± 1.3 µM.

How did the IC50 turn out when “R-Gly-Arg*-Gly-Asp* (G[dR]G[dD]-NH2; not fully specified (N-terminus)) [Cmpd21-4]” was run?
Its IC50 is 155 ± 3.8 µM.

How did the IC50 turn out when “R-Gly-Arg*-Gly-Asp*-Asp*-Asp* (G[dR]G[dD][dD][dD]-NH2; not fully specified (N-terminus)) [Cmpd21]” was run?
The IC50 was 71 ± 18 µM.
